Measured values taken from PubChem BioAssay AID602246 (The Scripps Research Institute Molecular Screening Center, 2012).
Unmarked numbers belong to inactive results. The source made the active and inactive calls.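 How the source made its calls: active means t-test against the solvent control gives p below 0.05 and normalized ATPase activity falls by at least 10%; inactive means the rest.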

Experiment: RTF inhibitors lowering myofibrillar ATP hydrolysis – biochemical, absorbance, porcine cardiac myofibrils, powder samples, mechanism study for cardiac RTF inhibitor project, late-stage follow-up (AID 602246)
Conditions: ATPase Pi absorbance 660 nm, at 10 µM, active compounds read low
Procedure, shortened: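 System: porcine cardiac myofibrils. Also added: ATP substrate at 3.02 mM, calcium at EC50 level. Compound dosing: 10 µM single dose. Incubation: 5 min compound preincubation, then 7 min ATPase reaction, 25 °C. Detection: Fiske-Subbarow colorimetric phosphate absorbance at 660 nm, TCA-stopped. Controls: DMSO wells. Replicates: Quintuplicate wells per compound.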

SMILES	normalized ATPase activity
NCCCCCCNS(=O)(=O)c1cccc2c(Cl)cccc12	0.854 (active)
O=C(O)c1ccc2c(c1)[C@@H]1C=CC[C@@H]1[C@H](c1ccccn1)N2	0.982
COc1cccc2c1NC(C(=O)O)C1CC=CC21 (stereo not given)	1.03
O=C(O)c1cccc(-n2cccc2/C=C2/NC(=O)N(c3ccc(Cl)cc3)C2=O)c1	0.975
O=C(O)c1ccc2nc(-c3ccco3)c(-c3ccco3)nc2c1	1.03
